Reference: ChEMBL document CHEMBL4627381, “Licochalcone A Selectively Resensitizes ABCG2-Overexpressing Multidrug-Resistant Cancer Cells to Chemotherapeutic Drugs” (J Nat Prod, 2020)
The source made the active and inactive calls. The calls are words filed in the database; no cut-off is given here.

Assays:
[1] = target: T1, Broad substrate specificity ATP-binding cassette transporter ABCG2 (Homo sapiens, UniProt Q9UNQ0); assay: Reversal of human ABCG2-mediated multidrug resistance in HEK293/R482 cells assessed as fold change in mitoxantrone IC50 at 1 uM after 72 hrs by CCK8 assay relative to mitoxantrone IC50; type: cell-based
T1 sequence (Q9UNQ0 whole entry): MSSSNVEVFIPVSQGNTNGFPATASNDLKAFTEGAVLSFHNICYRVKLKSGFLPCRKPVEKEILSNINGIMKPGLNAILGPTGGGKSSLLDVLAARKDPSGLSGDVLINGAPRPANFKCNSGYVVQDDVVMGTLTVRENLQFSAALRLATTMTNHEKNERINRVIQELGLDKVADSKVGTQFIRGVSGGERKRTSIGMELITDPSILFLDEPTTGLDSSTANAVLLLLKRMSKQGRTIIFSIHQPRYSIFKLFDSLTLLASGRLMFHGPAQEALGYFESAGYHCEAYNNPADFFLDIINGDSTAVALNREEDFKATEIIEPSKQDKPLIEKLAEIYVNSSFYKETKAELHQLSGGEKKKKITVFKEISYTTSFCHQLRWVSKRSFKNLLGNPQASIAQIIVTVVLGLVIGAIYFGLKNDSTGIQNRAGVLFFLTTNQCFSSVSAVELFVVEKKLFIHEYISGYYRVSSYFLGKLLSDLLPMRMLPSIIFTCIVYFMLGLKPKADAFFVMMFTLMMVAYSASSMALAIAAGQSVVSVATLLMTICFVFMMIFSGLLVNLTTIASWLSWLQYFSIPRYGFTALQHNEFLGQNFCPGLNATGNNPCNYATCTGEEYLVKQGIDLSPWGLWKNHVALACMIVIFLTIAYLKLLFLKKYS
Method in brief: (§1)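 Cells were seeded at 5000/well for 24 h, then given colchicine, etoposide, mitoxantrone or topotecan ± non-toxic modulator (0.5–3.0 μM) for 72 h, with DMSO up to 0.5%. IC50 came from fitted curves (mean ± SD, three experiments). Fold-reversal = IC50 without modulator ÷ IC50 with modulator.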

S1-M1-80 [2] = assay: Potentiation of topotecan-induced apoptosis in human S1-M1-80 cells harboring ABCG2 (unknown origin) assessed as viable cells at 10 uM incubated for 48 hrs by annexin V/propidium iodide staining based flow cytometry (reference value: 90.6%); type: functional; settings: S1-M1-80, 48 h, read-out: Activity
S1-M1-80 [3] = assay: Induction of apoptosis in human S1-M1-80 cells harboring ABCG2 (unknown origin) assessed as early apoptotic cells at 10 uM incubated for 48 hrs by annexin V/propidium iodide staining based flow cytometry (reference value: 2.8%); type: functional
S1-M1-80 [4] = assay: Induction of apoptosis in human S1-M1-80 cells harboring ABCG2 (unknown origin) assessed as viable cells at 10 uM incubated for 48 hrs by annexin V/propidium iodide staining based flow cytometry (reference value: 93.9%); type: functional; settings: S1-M1-80, 48 h, read-out: Activity
Homo sapiens = species on record: Homo sapiens; assay: Downregulation of ABCG2 expression in human NCI-H460/MX20 cells at 0.5 to 3 uM incubated for 72 hrs by Western blot analysis; type: functional, cell-based
Method in brief: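 S1-M1–80 and H460-MX20 cells were treated with 0.5–3.0 μM or DMSO vehicle for 72 h, then run on SDS-PAGE and immunoblotted with BXP-21 (1:15000) for ABCG2. α-Tubulin (1:100000) served as loading control, with HRP goat anti-mouse secondary. Bands were quantified as mean ± SEM of three independent experiments.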

NCI-H460 [5] = assay: Induction of pheophorbide A accumulation in human H460 cells at 20 uM incubated for 1 hr by FACScan flow cytometry; type: functional, cell-based
Method in brief: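 Cells held drug-free 7 days. 3 × 10^5 cells were suspended in IMDM with 5% FCS and loaded with pheophorbide A (ex 395/em 670 nm) for 1 h, with or without LCA (20 μM for single-concentration accumulation) or Ko143 3 μM as reference. Read immediately by flow cytometry. Efflux inhibition was run over a concentration range; mean ± SD of three experiments.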

HEK293 [6] = assay: Induction of Calcein-AM accumulation in HEK293 cells at 20 uM incubated for 10 mins by FACScan flow cytometry; type: cell-based; settings: human, hek293, 10 min
Method in brief: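 Parental HEK293 cells (3 × 10^5) were resuspended in IMDM with 5% FCS and given calcein-AM with or without 20 μM modulator for 10 min. Intracellular calcein (ex 485/em 535 nm) was measured by flow cytometry; at least three independent experiments.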

[7] = target: T1, Broad substrate specificity ATP-binding cassette transporter ABCG2; assay: Reversal of ABCG2 (unknown origin)-mediated multidrug resistance in human H460-MX20 cells assessed as fold change in topotecan IC50 at 0.5 uM after 72 hrs by MTT assay relative to topotecan IC50; type: cell-based
Method in brief: (§2)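 Cells held drug-free 7 days, seeded at 5000 per well for 24 h, then exposed 72 h to mitoxantrone or topotecan dilutions with DMSO (≤0.5%), LCA 0.5–3.0 μM, or Ko143 1.0 μM. Viability was read by MTT. IC50 came from fitted dose-response curves of three independent experiments. Fold-reversal = IC50 without modulator divided by IC50 with modulator.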

[8] = target: T1, Broad substrate specificity ATP-binding cassette transporter ABCG2; assay: Reversal of ABCG2 (unknown origin)-mediated multidrug resistance in human H460-MX20 cells assessed as fold change in mitoxantrone IC50 at 0.5 uM after 72 hrs by MTT assay relative to mitoxantrone IC50; type: cell-based; method in brief: as §2
NCI-H460 [9] = assay: Effect on mitoxantrone-induced cytotoxicity against human H460 cells assessed as change in mitoxantrone IC50 at 3 uM after 72 hrs by MTT assay relative to mitoxantrone IC50; type: functional
Method in brief: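 Parental S1 colon and H460 lung cancer cells were exposed for 72 h to a mitoxantrone or topotecan concentration series, with or without modulator at 0.5–3.0 μM, and read by MTT. Fold-reversal is IC50 without modulator divided by IC50 with modulator, taken from dose-response curves of three independent experiments.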

HEK293 [10] = assay: Effect on topotecan-induced cytotoxicity against HEK293 cells assessed as fold change in topotecan IC50 at 1 uM after 72 hrs by CCK8 assay relative to topotecan IC50; type: cell-based; settings: human, hek293, 72 h
Method in brief: (§3)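 Reversal assay in parental pcDNA-HEK293 and transfected HEK293 lines (ABCB1 for colchicine, ABCC1 for etoposide, ABCG2 for mitoxantrone/topotecan). Substrate drug series was given with or without nontoxic modulator (0.5, 1.0, 2.0 or 3.0 μM) for 72 h, with a CCK-8 read-out. Fold-reversal is substrate IC50 without modulator divided by IC50 with modulator. Three independent experiments.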

HEK293 [11] = assay: Effect on mitoxantrone-induced cytotoxicity against HEK293 cells assessed as fold change in mitoxantrone IC50 at 3 uM after 72 hrs by CCK8 assay relative to mitoxantrone IC50; type: cell-based; settings: human, hek293, 72 h; method in brief: as §3
[12] = target: Multidrug resistance-associated protein 1 (Homo sapiens, UniProt P33527); assay: Reversal of human ABCC1-mediated multidrug resistance in HEK293/MRP1 cells assessed as fold-change in etoposide IC50 at 2 uM after 72 hrs by CCK8 relative to etoposide IC50; type: cell-based; method in brief: as §1
Multidrug resistance-associated protein 1, sequence (P33527 whole entry): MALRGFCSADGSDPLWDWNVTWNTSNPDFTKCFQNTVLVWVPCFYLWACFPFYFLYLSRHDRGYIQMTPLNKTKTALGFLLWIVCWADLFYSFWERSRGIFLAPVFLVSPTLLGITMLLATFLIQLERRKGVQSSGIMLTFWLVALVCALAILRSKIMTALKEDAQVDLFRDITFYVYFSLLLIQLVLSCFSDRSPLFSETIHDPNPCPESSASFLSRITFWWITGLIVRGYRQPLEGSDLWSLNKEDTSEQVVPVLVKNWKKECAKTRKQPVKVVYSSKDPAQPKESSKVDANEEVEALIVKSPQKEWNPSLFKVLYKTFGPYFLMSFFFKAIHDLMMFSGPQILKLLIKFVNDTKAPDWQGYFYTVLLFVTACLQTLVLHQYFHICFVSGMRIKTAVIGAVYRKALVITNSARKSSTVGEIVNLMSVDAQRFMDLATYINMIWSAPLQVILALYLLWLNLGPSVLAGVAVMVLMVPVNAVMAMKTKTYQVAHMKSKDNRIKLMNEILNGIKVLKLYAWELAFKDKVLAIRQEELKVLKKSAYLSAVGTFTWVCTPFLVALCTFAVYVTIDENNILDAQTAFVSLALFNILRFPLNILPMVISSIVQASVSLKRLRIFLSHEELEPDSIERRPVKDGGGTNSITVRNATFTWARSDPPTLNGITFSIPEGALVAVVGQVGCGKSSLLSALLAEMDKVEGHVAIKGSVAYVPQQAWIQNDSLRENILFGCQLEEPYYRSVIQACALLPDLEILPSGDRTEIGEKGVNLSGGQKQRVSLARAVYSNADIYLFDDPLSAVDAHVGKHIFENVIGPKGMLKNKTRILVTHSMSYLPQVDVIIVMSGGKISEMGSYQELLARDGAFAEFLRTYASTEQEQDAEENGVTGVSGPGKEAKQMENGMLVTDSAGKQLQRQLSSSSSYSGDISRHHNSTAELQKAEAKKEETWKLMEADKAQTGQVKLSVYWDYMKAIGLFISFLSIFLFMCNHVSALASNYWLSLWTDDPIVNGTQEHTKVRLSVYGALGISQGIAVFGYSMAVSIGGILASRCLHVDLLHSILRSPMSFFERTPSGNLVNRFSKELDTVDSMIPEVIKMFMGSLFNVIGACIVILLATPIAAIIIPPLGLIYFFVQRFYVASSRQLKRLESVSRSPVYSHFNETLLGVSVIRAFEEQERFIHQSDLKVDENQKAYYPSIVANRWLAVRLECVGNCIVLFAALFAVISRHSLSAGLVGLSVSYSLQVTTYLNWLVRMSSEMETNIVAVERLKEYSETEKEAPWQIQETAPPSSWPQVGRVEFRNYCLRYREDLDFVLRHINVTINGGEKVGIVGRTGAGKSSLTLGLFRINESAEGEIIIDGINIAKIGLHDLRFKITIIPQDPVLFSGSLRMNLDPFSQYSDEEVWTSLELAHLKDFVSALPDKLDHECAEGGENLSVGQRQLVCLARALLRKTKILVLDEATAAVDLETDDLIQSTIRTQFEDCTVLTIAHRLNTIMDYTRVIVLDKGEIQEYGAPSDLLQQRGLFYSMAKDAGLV

HEK293 [13] = assay: Effect on etoposide-induced cytotoxicity against HEK293 cells assessed as fold change in etoposide IC50 at 3 uM after 72 hrs by CCK8 assay relative to etoposide IC50; type: cell-based; settings: human, hek293, 72 h; method in brief: as §3

## C=CC(C)(C)c1cc(/C=C/C(=O)c2ccc(O)cc2)c(OC)cc1O [LICOAGROCHACONE A]
[1]
  fold change (FC): 7.1
S1-M1-80 [2]
  viability at 10 µM: 67.8%
S1-M1-80 [3]
  Activity: 2.5%
S1-M1-80 [4]
  viability at 10 µM: 94.4%
Homo sapiens
  Activity: inactive
NCI-H460 [5]
  Activity: inactive
HEK293 [6]
  Activity: Non-Toxic
[7]
  fold change (FC): 3.6
[8]
  fold change (FC): 2.6
NCI-H460 [9]
  fold change (FC): 1.1
HEK293 [10]
  fold change (FC): 1
HEK293 [11]
  fold change (FC): 1
[12]
  fold change (FC): 1
HEK293 [13]
  fold change (FC): 0.8
